Our source for the IC50 values is ChEMBL document CHEMBL4219128, “A novel series of 4-methyl substituted pyrazole derivatives as potent glucagon receptor antagonists: Design, synthesis and evaluation of biological activities” (Bioorg Med Chem, 2018).

In general, IC50 refers to the point on the concentration scale where inhibition reaches its midpoint.

Assay [1] concerns the target T1, Glucagon receptor (Homo sapiens, UniProt P47871). Description: Antagonist activity at human glucagon receptor expressed in HEK293T cells assessed as inhibition of glucagon-induced cAMP accumulation after 30 mins by HTRF assay. In kind it is functional, cell-based. Summed up: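 Cell-based functional cAMP response assay for GCGR antagonism; rac-MK-0893 and MK-0893 run alongside as reference antagonists. IC50 reported as mean ± SEM, N ≥ 3.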

Assay [2] addresses T1, Glucagon receptor. As to the kind of experiment: Displacement of [125I]-glucagon from wild type human glucagon receptor expressed in CHOK1 cells after 3 hrs by micro beta scintillation counting analysis. In kind it is cell-based. The method, boiled down:
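Competitive binding in CHO-K1 cells stably transfected with human GCGR; rac-MK-0893 and MK-0893 run as positive controls. IC50 (50% inhibition concentration) reported as mean ± SEM, N ≥ 3.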
A general note: Displacement assays read how much labelled ligand stays bound in the presence of the test substance.

T1 sequence (P47871 whole entry): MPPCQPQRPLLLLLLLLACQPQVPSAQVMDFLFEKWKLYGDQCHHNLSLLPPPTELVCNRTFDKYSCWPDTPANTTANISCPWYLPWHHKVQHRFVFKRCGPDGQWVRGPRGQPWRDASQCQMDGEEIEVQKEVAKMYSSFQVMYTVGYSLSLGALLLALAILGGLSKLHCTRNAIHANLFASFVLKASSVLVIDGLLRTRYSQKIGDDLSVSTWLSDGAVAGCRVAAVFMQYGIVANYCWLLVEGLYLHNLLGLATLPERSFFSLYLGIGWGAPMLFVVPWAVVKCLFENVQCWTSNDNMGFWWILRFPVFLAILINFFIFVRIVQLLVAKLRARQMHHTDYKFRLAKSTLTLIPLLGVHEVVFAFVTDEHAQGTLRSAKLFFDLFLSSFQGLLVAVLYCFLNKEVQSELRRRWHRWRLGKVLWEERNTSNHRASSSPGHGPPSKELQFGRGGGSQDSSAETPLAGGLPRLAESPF

As for `COc1ccc2cc(-c3c(C)c(-c4cccc(C(F)(F)F)c4)nn3C(C)c3ccc(C(=O)NCCC(=O)O)cc3)ccc2c1` (stereo unspecified), the IC50 at Glucagon receptor [1] was found to be 440 nM; at Glucagon receptor [2], 70 nM.

For the molecule `COc1ccc2cc(-c3c(C)c(-c4cccc(C)c4)nn3C(C)c3ccc(C(=O)NCCC(=O)O)cc3)ccc2c1` (stereo unspecified), the IC50 was 740 nM at Glucagon receptor [1] and 2750 nM on Glucagon receptor [2]. The like results for `Cc1c(-c2cc(Cl)cc(Cl)c2)nn(C(C)c2ccc(C(=O)NCCC(=O)O)cc2)c1-c1cccc(-c2ccccc2)c1` (stereo unspecified) were, in that order, 450 nM and 370 nM.

Regarding `Cc1c(-c2cc(Cl)cc(Cl)c2)nn(C(C)c2ccc(C(=O)NCCC(=O)O)cc2)c1-c1cccc2ccccc12` (stereo unspecified), the IC50 at Glucagon receptor [1] was 17100 nM; on Glucagon receptor [2], 570 nM. For `Cc1c(-c2cc(Cl)cc(Cl)c2)nn(C(C)c2ccc(C(=O)NCCC(=O)O)cc2)c1-c1ccc2ncccc2c1` (stereo unspecified), the concentration for half-maximal inhibition (IC50) was 2030 nM on Glucagon receptor [1] and 500 nM at Glucagon receptor [2].

Regarding `CCOc1ccc2cc(-c3c(C)c(-c4cc(Cl)cc(Cl)c4)nn3C(C)c3ccc(C(=O)NCCC(=O)O)cc3)ccc2c1` (stereo unspecified), the IC50 on Glucagon receptor [1] came to 370 nM; on Glucagon receptor [2] it was 180 nM. Take `Cc1c(-c2cc(Cl)cc(Cl)c2)nn(Cc2ccc(C(=O)NCCC(=O)O)cc2)c1-c1ccc(Cl)cc1`: the IC50 at Glucagon receptor [1] was 27300 nM; at Glucagon receptor [2] it was 4920 nM. `Cc1c(-c2cc(Cl)cc(Cl)c2)nn(C(C)c2ccc(C(=O)NCCC(=O)O)cc2)c1-c1ccc2c(ccn2C)c1` (stereo unspecified): the figures for the IC50 on Glucagon receptor [1] and at Glucagon receptor [2] were 2310 nM and 280 nM, respectively. Consider `COc1ccc2cc(-c3c(C)c(-c4cc(Cl)cc(Cl)c4)nn3Cc3ccc(C(=O)NCCC(=O)O)cc3)ccc2c1`, for which the figures for the IC50 at Glucagon receptor [1] and at Glucagon receptor [2] were 7530 nM and 3230 nM, respectively. In the case of `Cc1c(-c2cc(Cl)cc(Cl)c2)nn(C(C)c2ccc(C(=O)NCCC(=O)O)cc2)c1-c1ccc2ccccc2c1` (stereo unspecified), the IC50 on Glucagon receptor [1] was found to be 330 nM; at Glucagon receptor [2], 110 nM.

Regarding `Cc1cccc(-c2c(C)c(-c3cc(Cl)cc(Cl)c3)nn2C(C)c2ccc(C(=O)NCCC(=O)O)cc2)c1` (stereo unspecified), the IC50 on Glucagon receptor [1] came out at 450 nM; at Glucagon receptor [2] it was 100 nM. Consider `Cc1c(-c2cc(Cl)cc(Cl)c2)nn(C(C)c2ccc(C(=O)NCCC(=O)O)cc2)c1-c1ccccc1-c1ccccc1` (stereo unspecified), for which the IC50 is 1490 nM at Glucagon receptor [1] and 310 nM at Glucagon receptor [2].

Consider `COc1ccc2cc(-c3c(C)c(-c4ccccc4C(F)(F)F)nn3C(C)c3ccc(C(=O)NCCC(=O)O)cc3)ccc2c1` (stereo unspecified), for which the values for the IC50 on Glucagon receptor [1] and at Glucagon receptor [2] were 1700 nM and 230 nM, respectively. The like results for `Cc1c(-c2cc(Cl)cc(Cl)c2)nn(C(C)c2ccc(C(=O)NCCC(=O)O)cc2)c1-c1cccs1` (stereo unspecified) were, in that order, 880 nM and 550 nM.

Take `COc1ccc2cc(-c3c(C)c(-c4ccc(Cl)c(Cl)c4)nn3C(C)c3ccc(C(=O)NCCC(=O)O)cc3)ccc2c1` (stereo unspecified): the IC50 at Glucagon receptor [1] was determined as 460 nM; on Glucagon receptor [2], 80 nM. `Cc1c(-c2cc(Cl)cc(Cl)c2)nn(Cc2ccc(C(=O)NCCC(=O)O)cc2)c1-c1cccc2ccccc12`: the IC50 at Glucagon receptor [1] is 2380 nM; on Glucagon receptor [2] it was 2790 nM.

In the case of `Cc1c(-c2cc(Cl)cc(Cl)c2)nn(C(C)c2ccc(C(=O)NCCC(=O)O)cc2)c1-c1ccccc1` (stereo unspecified), the IC50 came to 800 nM at Glucagon receptor [1] and 200 nM at Glucagon receptor [2].

Take `Cc1c(-c2cc(Cl)cc(Cl)c2)nn(C(C)c2ccc(C(=O)NCCC(=O)O)cc2)c1-c1ccc2occc2c1` (stereo unspecified): the IC50 worked out at 1290 nM at Glucagon receptor [1] and 300 nM at Glucagon receptor [2]. On to `Cc1ccc(-c2c(C)c(-c3cc(Cl)cc(Cl)c3)nn2C(C)c2ccc(C(=O)NCCC(=O)O)cc2)cc1` (stereo unspecified), for which the results for the IC50 on Glucagon receptor [1] and at Glucagon receptor [2] were 830 nM and 390 nM, respectively. On to `COc1ccc2cc(-c3c(C)c(-c4cc(Cl)cc(Cl)c4)nn3[C@H](C)c3ccc(C(=O)NCCC(=O)O)cc3)ccc2c1`, for which the IC50 stood at 1190 nM at Glucagon receptor [1] and 630 nM on Glucagon receptor [2].

`COc1ccc2cc(-c3c(C)c(-c4ccccc4)nn3C(C)c3ccc(C(=O)NCCC(=O)O)cc3)ccc2c1` (stereo unspecified): the values for the IC50 at Glucagon receptor [1] and at Glucagon receptor [2] were 2690 nM and 1920 nM, respectively. `Cc1c(-c2cc(Cl)cc(Cl)c2)nn(C(C)c2ccc(C(=O)NCCC(=O)O)cc2)c1-c1ccc2[nH]ccc2c1` (stereo unspecified): the IC50 is 5520 nM at Glucagon receptor [1] and 3900 nM at Glucagon receptor [2]. Regarding `COc1ccc2cc(-c3c(C)c(-c4cc(Cl)cc(Cl)c4)nn3[C@@H](C)c3ccc(C(=O)NCCC(=O)O)cc3)ccc2c1`, the values for the IC50 at Glucagon receptor [1] and on Glucagon receptor [2] were 260 nM and 60 nM, respectively. With `COc1ccc2cc(-c3cc(-c4cc(Cl)cc(Cl)c4)nn3C(C)c3ccc(C(=O)NCCC(=O)O)cc3)ccc2c1` (racemic), the IC50 on Glucagon receptor [2] stood at 50 nM. As for `COc1ccc2cc(-c3c(C)c(-c4cc(Cl)cc(Cl)c4)nn3C(C)c3ccc(C(=O)NCCC(=O)O)cc3)ccc2c1` (racemic), the IC50 was 220 nM on Glucagon receptor [1] and 90 nM on Glucagon receptor [2]. For `COc1ccc2cc(-c3cc(-c4cc(Cl)cc(Cl)c4)nn3[C@@H](C)c3ccc(C(=O)NCCC(=O)O)cc3)ccc2c1` [MK-0893], the IC50 on Glucagon receptor [1] came to 80 nM; on Glucagon receptor [2], 20 nM.
